The test system of assay [1] is Mycobacterium tuberculosis. Nature of the assay: Antimycobacterial activity against Mycobacterium bovis BCG by MABA. It is filed as functional, variant bovis BCG. Summed up: (§1)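 Compounds in DMSO (100× highest final concentration), diluted in 7H9GC; tested at 100, 50, 10 and 1 µg/mL in triplicate, three experiments. Frozen inoculum diluted in 7H9GC. Read visually and spectrophotometrically. […], mean given. Visual MIC = lowest concentration preventing blue-to-pink change.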
Background: The colour change of resazurin is a common sign of viable cells or microbes.

The test system of assay [2] is Mycobacterium tuberculosis. Nature of the assay: Antimycobacterial activity against Mycobacterium bovis BCG at 100 ug/mL after 24 to 48 hrs by MABA. It is filed as functional. Conditions: variant bovis BCG. The essentials: as §1
The test system of assay [3] is Mycobacterium tuberculosis. Nature of the assay: Antimycobacterial activity against Mycobacterium bovis BCG at 50 ug/mL after 24 to 48 hrs by MABA. It is filed as functional. Conditions: variant bovis BCG. The essentials: as §1
Assay [4] has as its system Mycobacterium tuberculosis. Nature of the assay: Antimycobacterial activity against Mycobacterium bovis BCG at 10 ug/mL after 24 to 48 hrs by MABA. It is filed as functional. As to conditions: variant bovis BCG. The essentials:
as §1

Assay [5] concerns Mycobacterium tuberculosis. Nature of the assay: Antimycobacterial activity against Mycobacterium bovis BCG at 1 ug/mL after 24 to 48 hrs by MABA. As to conditions: variant bovis BCG. It is filed as functional. Summed up:
as §1

Inhibition and inhibition data for 25 molecules are collected here from ChEMBL document CHEMBL1146361, “Studies on acyclic pyrimidines as inhibitors of mycobacteria” (Bioorg Med Chem, 2007).

Usually Inhibition stands for how much of the control response was suppressed. Low values mean little suppression, high ones strong suppression. By inhibition is commonly meant the change of the read-out against control, counted positive when it falls. Lower therefore signals a response near the control.

In turn, `O=c1[nH]c(=O)n(COCCO)cc1Cl` registered an Inhibition in assay [1] of 0%.
For `O=c1ccn(COCCO)c(=O)[nH]1`, the Inhibition in assay [1] is reported as 0%.
Still for that read-out and setting: in the case of `Cc1cn(COCCO)c(=O)[nH]c1=O` it was 0%.
For the molecule `[N-]=[N+]=NC(CI)c1cn(COC(CO)CO)c(=O)[nH]c1=O` (stereo unspecified), the Inhibition in assay [1] was determined as 0%.
Regarding `[N-]=[N+]=NC(CBr)c1cn(COC(CO)CO)c(=O)[nH]c1=O` (stereo unspecified), the Inhibition in assay [1] was found to be 0%.
Regarding `[N-]=[N+]=NC(CI)c1cn(COCCO)c(=O)[nH]c1=O` (stereo unspecified), in assay [2], the inhibition at 100 µg/mL stood at 50%. The same molecule yielded an inhibition at 50 µg/mL in assay [3] of 50%.
As for `[N-]=[N+]=NC(CBr)c1cn(COCCO)c(=O)[nH]c1=O` (stereo unspecified), in assay [3], the inhibition at 50 µg/mL was 100%.
In assay [1], `O=c1[nH]c(=O)n(COCCO)cc1I` yielded an Inhibition of 0%.
`Nc1cn(COCCO)c(=O)[nH]c1=O` yielded an inhibition at 100 µg/mL in assay [2] of 50%. In assay [3], testing at 50 µg/mL gave an inhibition of 50%.
As for `CCCCCCCCCCC#Cc1cn(COCCO)c(=O)n(C#CCCCCCCCCCC)c1=O`, the Inhibition in assay [1] came out at 0%.
With `CCCCCCCCC#Cc1cn(COC(CO)CO)c(=O)[nH]c1=O`, the inhibition at 100 µg/mL in assay [2] amounted to 100%. For the same molecule, the inhibition at 10 µg/mL in assay [4] turned out to be 60%. Besides, in assay [3], the inhibition at 50 µg/mL stood at 100%.
In assay [2], `CCCCCCCCCCC#Cc1cn(COC(CO)CO)c(=O)[nH]c1=O` had an inhibition at 100 µg/mL of 100%. Also, the inhibition at 10 µg/mL in assay [4] was 80%. Testing at 1 µg/mL in assay [5] gave an inhibition of 50%. At 50 µg/mL the inhibition in assay [3] was 100%.
In assay [1], `CCc1cn(COCCO)c(=O)[nH]c1=O` displayed an Inhibition of 0%.
Take `CCCCCC#Cc1cn(COCCO)c(=O)[nH]c1=O`: the Inhibition in assay [1] was determined as 0%.
In assay [1], `O=c1[nH]c(=O)n(COCCO)cc1F` returned an Inhibition of 0%.
For the molecule `O=c1[nH]c(=O)n(COCCO)cc1Br`, the Inhibition in assay [1] is 0%.
As for `[N-]=[N+]=NC(CCl)c1cn(COC(CO)CO)c(=O)[nH]c1=O` (stereo unspecified), the Inhibition in assay [1] was determined as 0%.
`[N-]=[N+]=NC(CCl)c1cn(COCCO)c(=O)[nH]c1=O` (stereo unspecified): in assay [2], the inhibition at 100 µg/mL came to 100%. Moreover, the inhibition at 10 µg/mL in assay [4] came to 50%. In addition, 50 µg/mL produced 100% inhibition in assay [3].
Regarding `O=c1[nH]c(=O)n(COCCO)cc1[N+](=O)[O-]`, in assay [1], the Inhibition was 0%.
In assay [2], `C=C(N=[N+]=[N-])c1cn(COCCO)c(=O)[nH]c1=O` registered an inhibition at 100 µg/mL of 50%. Moreover, 10 µg/mL produced 50% inhibition in assay [4]. In assay [3], at 50 µg/mL the inhibition was 50%.
As for `C=C(N=[N+]=[N-])c1cn(COC(CO)CO)c(=O)[nH]c1=O`, the Inhibition in assay [1] came out at 0%.
Consider `C=Cc1cn(COCCO)c(=O)[nH]c1=O`, for which the Inhibition in assay [1] is 0%.
In assay [1], `C=Cc1cn(COC(CO)CO)c(=O)[nH]c1=O` came in with an Inhibition of 0%.
In assay [1], `O=c1[nH]c(=O)n(COC(CO)CO)cc1I` [IODACYCLUR] gave an Inhibition of 0%.
On to `CO[C@H]1/C=C/O[C@@]2(C)Oc3c(C)c(O)c4c(O)c(c(/C=N/N5CCN(C)CC5)c(O)c4c3C2=O)NC(=O)/C(C)=C\C=C\[C@H](C)[C@H](O)[C@@H](C)[C@@H](O)[C@@H](C)[C@H](OC(C)=O)[C@@H]1C` [RIFAMPIN], for which the inhibition at 1 µg/mL in assay [5] worked out at 100%.
